Source: ChEMBL document CHEMBL1155918, “Oxadiazole-carbonylaminothioureas as SIRT1 and SIRT2 inhibitors” (J Med Chem, 2008)
pIC50: −log10 of the molar value.

Experiments:
[1] = target: T1, NAD-dependent protein deacetylase sirtuin-1 (Homo sapiens, UniProt Q96EB6); test: Inhibition of human SIRT1 assessed as nicotinamide releasing by microplate filtration assay
T1 sequence (Q96EB6 whole entry): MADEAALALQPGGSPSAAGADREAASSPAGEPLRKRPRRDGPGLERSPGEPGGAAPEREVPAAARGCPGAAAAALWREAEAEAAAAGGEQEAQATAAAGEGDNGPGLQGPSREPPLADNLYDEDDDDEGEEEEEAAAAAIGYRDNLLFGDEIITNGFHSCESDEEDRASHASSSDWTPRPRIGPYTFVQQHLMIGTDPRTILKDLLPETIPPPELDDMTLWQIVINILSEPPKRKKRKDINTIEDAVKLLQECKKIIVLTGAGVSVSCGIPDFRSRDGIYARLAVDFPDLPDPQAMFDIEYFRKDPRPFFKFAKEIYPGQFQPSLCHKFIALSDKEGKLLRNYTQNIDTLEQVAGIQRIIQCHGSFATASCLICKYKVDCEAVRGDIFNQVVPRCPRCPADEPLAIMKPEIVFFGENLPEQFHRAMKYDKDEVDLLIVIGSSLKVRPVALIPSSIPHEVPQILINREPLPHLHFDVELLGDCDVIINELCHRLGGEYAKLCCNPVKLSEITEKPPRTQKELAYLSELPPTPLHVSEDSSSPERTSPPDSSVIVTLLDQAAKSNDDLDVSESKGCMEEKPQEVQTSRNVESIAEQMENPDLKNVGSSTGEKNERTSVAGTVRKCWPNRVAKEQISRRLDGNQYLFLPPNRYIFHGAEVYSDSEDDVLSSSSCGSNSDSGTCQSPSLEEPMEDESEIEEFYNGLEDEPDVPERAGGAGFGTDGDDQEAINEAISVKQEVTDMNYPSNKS

[2] = target: T2, NAD-dependent protein deacetylase sirtuin-2 (Homo sapiens, UniProt Q8IXJ6); test: Inhibition of human SIRT2 assessed as nicotinamide releasing by microplate filtration assay
T2 sequence (Q8IXJ6 whole entry): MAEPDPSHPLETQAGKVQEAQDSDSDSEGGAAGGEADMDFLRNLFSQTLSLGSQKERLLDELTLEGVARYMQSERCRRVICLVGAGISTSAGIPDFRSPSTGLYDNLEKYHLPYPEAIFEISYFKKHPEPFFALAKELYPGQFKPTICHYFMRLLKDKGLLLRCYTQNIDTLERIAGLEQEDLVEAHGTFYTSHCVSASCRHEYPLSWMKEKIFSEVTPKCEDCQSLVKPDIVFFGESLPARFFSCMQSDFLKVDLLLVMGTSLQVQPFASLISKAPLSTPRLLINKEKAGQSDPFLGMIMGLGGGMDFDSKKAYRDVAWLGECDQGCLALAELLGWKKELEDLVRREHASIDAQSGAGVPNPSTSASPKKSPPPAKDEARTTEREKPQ

[3] = target: T3, NAD-dependent protein deacetylase sirtuin-2 (Homo sapiens) (UniProt Q8IXJ6); test: Inhibition of human SIRT2 at 200 uM
T3 sequence (whole entry): T2 sequence (Q8IXJ6 whole entry)
Method in brief: (§1)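 Single-concentration screen at 200 µM compound in the NAD⁺-based assay, with radiolabeled nicotinamide release read by thin layer chromatography. Result is % inhibition ± standard deviation (n = 2-3).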

[4] = target: T4, NAD-dependent protein deacetylase sirtuin-1 (Homo sapiens) (UniProt Q96EB6); test: Inhibition of human SIRT1 at 200 uM; method in brief: as §1
T4 sequence (whole entry): T1 sequence (Q96EB6 whole entry)

Compound | pIC50 [1] | pIC50 [2] | inhibition [3] | inhibition [4]
CC(C)(C)OC(=O)Nc1cccc(-c2noc(C(=O)NNC(=S)Nc3ccc(C(F)(F)F)cc3)n2)c1 | 3.77 | 3.89 | 71% | 69%
O=C(CNC(=O)c1nc(-c2ccccc2)no1)Nc1ccccc1 |  |  | 17% | 28%
CC(C)(C)c1ccc(-c2noc(C(=O)NNC(=S)Nc3cccc(C(F)(F)F)c3)n2)cc1 | 3.72 | 4.24 | 87% | 59%
O=C(NNC(=S)Nc1ccc(F)cc1)c1nc(-c2cccc3ccccc23)no1 |  |  | 35% | 10%
O=C(CCCc1nc(-c2ccccc2)no1)Nc1ccccc1 |  |  | 5% | 0%
CC(C)(C)c1ccc(-c2noc(C(=O)NNC(=S)Nc3ccccc3)n2)cc1 |  |  | 29% | -2%
O=C(NNC(=S)Nc1cccc(C(F)(F)F)c1)c1nc(-c2cccc3ccccc23)no1 | 4.89 | 3.95 | 56% | 57%
O=C(NNC(=S)Nc1ccc(C(F)(F)F)cc1)c1nc(-c2cccc3ccccc23)no1 | 3.50 | 4.13 | 71% | 54%
O=C(NNC(=S)Nc1ccc(C(F)(F)F)cc1)c1nc(-c2cccnc2)no1 |  |  | -4% | 4%
O=C(NNC(=S)Nc1ccc(F)cc1)c1nc(-c2ccccc2)no1 |  |  | 22% | 
CC(C)(C)c1ccc(-c2noc(C(=O)NNC(=O)Nc3cccc([N+](=O)[O-])c3)n2)cc1 |  |  | 39% | 18%
CC(C)(C)c1ccc(-c2noc(C(=O)NCC(=O)Nc3cccc(C(F)(F)F)c3)n2)cc1 |  |  | 18% | 20%
CC(C)(C)c1ccc(-c2noc(C(=O)NNC(=O)Nc3ccccc3)n2)cc1 |  |  | 38% | 14%
CC(C)(C)c1ccc(-c2noc(CCCC(=O)Nc3cccc(C(F)(F)F)c3)n2)cc1 |  |  | 0% | 17%
O=C(NNC(=S)Nc1ccc(C(F)(F)F)cc1)c1nc(-c2ccccc2)no1 |  |  | 8% | 29%
O=C(NNC(=O)c1nc(-c2cccc3ccccc23)no1)Nc1cccc(C(F)(F)F)c1 |  | 3.59 | 51% | 12%
CCCCNC(=O)NNC(=O)c1nc(-c2ccc(C(C)(C)C)cc2)no1 |  |  | 7% | 22%
CC(C)(C)c1ccc(-c2noc(C(=O)NNC(=S)Nc3ccc(C(F)(F)F)cc3)n2)cc1 | 3.49 | 3.96 | 89% | 70%
